Laboratory results reported in ChEMBL document CHEMBL1121449, “Synthesis and antineoplastic activity of hydroquinone dialdehydes” (J Med Chem, 1980).
Several values for one entry are separate records, joined by “and”; a condition that tells them apart may be missing. Equal values may be shown once.

Experiments:
Mus musculus [1] = assay: Tested for change in body weight from onset to termination at dose of 10 mg/kg; format: functional
Outline: (§1)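 Female CD-1 mice inoculated ip with 0.1 mL of 10^7 Sarcoma 180 ascites cells/mL. Drug in 0.9% NaCl with 5% ethanol and Tween 80, serially diluted in saline, given ip once daily for 6 days starting 24 h after implantation. Dose based on mean starting weight. Controls received saline. Weight change recorded from day 0 to day 7, as % change.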

Mus musculus [2] = assay: Tested for change in body weight from onset to termination at dose of 5 mg/kg; format: functional; outline: as §1
Mus musculus [3] = assay: Tested for change in body weight from onset to termination at dose of 20 mg/kg; format: functional; outline: as §1
Mus musculus [4] = assay: Tested for mean survival time treated animal not surviving 50 days as a percentage at dose of 2.5 mg/kg; format: functional
Outline: (§2)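 Female CD-1 mice, Sarcoma 180 ascites, 0.1 mL of 10^7 cells/mL given ip. Drug in 0.9% NaCl, 5% ethanol, Tween 80, serially diluted with saline. Dosed ip at 0.5 mL daily for 6 days from 24 h post-implant; daily dose based on starting mean weight. T/C is the mean survival of treated mice dying before 50 days vs controls. Survivors are those alive ≥50 days out of those treated.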

Mus musculus [5] = assay: Tested for number of animal surviving at least 50 days out of 5 animal treated at dose of 2.5 mg/kg; format: functional; outline: as §2
Mus musculus [6] = assay: Tested for number of animal surviving at least 50 days out of 10 animal treated at dose of 20 mg/kg; format: functional; outline: as §2
Mus musculus [7] = assay: Tested for number of animal surviving at least 50 days out of 5 animal treated at dose of 1.25 mg/kg; format: functional; outline: as §2
Mus musculus [8] = assay: Tested for mean survival time treated animal not surviving 50 days as a percentage at dose of 5 mg/kg; format: functional; outline: as §2
Mus musculus [9] = assay: Tested for number of animal surviving at least 50 days out of 10 animal treated at dose of 5 mg/kg; format: functional; outline: as §2
Mus musculus [10] = assay: Tested for change in body weight from onset to termination at dose of 15 mg/kg; format: functional; outline: as §1
Mus musculus [11] = assay: Tested for change in body weight from onset to termination at dose of 2.5 mg/kg; format: functional; outline: as §1
Mus musculus [12] = assay: Tested for number of animal surviving at least 50 days out of 10 animal treated at dose of 10 mg/kg; format: functional; outline: as §2
Mus musculus [13] = assay: Tested for change in body weight from onset to termination at dose of 1.25 mg/kg; format: functional; outline: as §1
Mus musculus [14] = assay: Tested for mean survival time treated animal not surviving 50 days as a percentage at dose of 10 mg/kg; format: functional; outline: as §2
Mus musculus [15] = assay: Tested for mean survival time treated animal not surviving 50 days as a percentage at dose of 20 mg/kg; format: functional; outline: as §2
Mus musculus [16] = assay: Tested for number of animal surviving at least 50 days out of 5 animal treated at dose of 15 mg/kg; format: functional; outline: as §2
Mus musculus [17] = assay: Tested for mean survival time treated animal not surviving 50 days as a percentage at dose of 1.25 mg/kg; format: functional; outline: as §2
[18] = Tested for inhibition of growth of sarcoma 180 cells in culture; format: functional, cell-based; conditions: Mus musculus
Outline: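 Sarcoma 180 cells in suspension in Fischer's medium with 10% horse serum and penicillin/streptomycin, seeded at 10^4 cells/mL. Drug added from 10× stocks in 10% Me2SO/PBS, final 1–100 μM. Control cultures contained 1% Me2SO. Triplicate Coulter counts at 24, 48 and 72 h. IC50 read from a plot of inhibition of cell-number increase at 72 h versus concentration.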

Mus musculus [19] = assay: Tested for mean survival time treated animal not surviving 50 days as a percentage at dose of 15 mg/kg; format: functional; outline: as §2
Mus musculus [20] = assay: Tested for number of animal surviving at least 50 days out of 5 animal treated at dose of 20 mg/kg; format: functional; outline: as §2
Mus musculus [21] = assay: Tested for change in body weight from onset to termination at dose of 30 mg/kg; format: functional; outline: as §1
Mus musculus [22] = assay: Tested for number of animal surviving at least 50 days out of 5 animal treated at dose of 10 mg/kg; format: functional; outline: as §2
Mus musculus [23] = assay: Tested for mean survival time treated animal not surviving 50 days as a percentage at dose of 30 mg/kg; format: functional; outline: as §2
Mus musculus [24] = assay: Tested for number of animal surviving at least 50 days out of 5 animal treated at dose of 30 mg/kg; format: functional; outline: as §2
Mus musculus [25] = assay: Tested for change in body weight of Mice bearing Ehrlich carcinoma from onset to termination at dose of 5 mg/kg; format: functional
Outline: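 Female CD-1 mice given ip implants of Ehrlich carcinoma (0.1 mL of 10^7 cells/mL). Drug in saline containing 5% ethanol and Tween 80, injected ip once daily for 6 consecutive days from 24 h post-implant. Controls received 0.9% NaCl. % body weight change measured between tumor implantation (day 0) and day 7.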

Mus musculus [26] = assay: Tested for mean survival time of Mice bearing […] 755 not surviving 50 days as a percentage at dose of 20 mg/kg; format: functional
Outline: (§3)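 Female AKD2F1 mice, adenocarcinoma 755, 0.1 mL of 10^7 cells/mL given ip. Vehicle 0.9% NaCl/5% ethanol/Tween 80, serially diluted with saline. Dosed ip at 0.5 mL once daily for 6 consecutive days starting 24 h post-implant; saline controls. T/C is the mean survival of non-50-day survivors as % of controls. Survivors are those alive ≥50 days.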

Mus musculus [27] = assay: Tested for Mice bearing Ehrlich carcinoma surviving at least 50 days out of 10 animal treated at dose of 5 mg/kg; format: functional
Outline: (§4)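 Female CD-1 mice, Ehrlich ascites carcinoma, 0.1 mL of 10^7 cells/mL given ip. Drug in 0.9% NaCl with 5% ethanol and trace Tween 80, serially diluted with saline. Dosed ip at 0.5 mL once daily for 6 days from 24 h post-implant; saline controls. T/C is the mean survival of treated mice dying before 50 days as % of controls. Survivors are those alive ≥50 days.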

Mus musculus [28] = assay: Tested for Mice bearing […] 755 surviving at least 50 days out of 5 animal treated at dose of 20 mg/kg; format: functional; outline: as §3
Mus musculus [29] = assay: Tested for Mice bearing Ehrlich carcinoma surviving at least 50 days out of 10 animal treated at dose of 20 mg/kg; format: functional; outline: as §4
Mus musculus [30] = assay: Tested for Mice bearing […] 755 surviving at least 50 days out of 5 animal treated at dose of 10 mg/kg; format: functional; outline: as §3
Mus musculus [31] = assay: Tested for mean survival time of Mice bearing […] 755 not surviving 50 days as a percentage at dose of 10 mg/kg; format: functional; outline: as §3
Mus musculus [32] = assay: Tested for change in body weight of Mice bearing […] 755 from onset to termination at dose of 5 mg/kg; format: functional
Outline: (§5)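 Adenocarcinoma 755 implanted ip (0.1 mL of 10^7 cells/mL) in female AKD2F1 mice. Daily ip dosing for 6 days beginning 24 h after implantation, vehicle 0.9% NaCl/5% ethanol/Tween 80, lower doses by saline dilution. Control mice received saline. Weight difference between day 0 and day 7 taken as % change and used as a toxicity measure.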

Mus musculus [33] = assay: Tested for mean survival time of Mice bearing Ehrlich carcinoma not surviving 50 days as a percentage at dose of 20 mg/kg; format: functional; outline: as §4
Mus musculus [34] = assay: Tested for change in body weight of Mice bearing […] 755 from onset to termination at dose of 20 mg/kg; format: functional; outline: as §5
Mus musculus [35] = assay: Tested for change in body weight of Mice bearing […] 755 from onset to termination at dose of 10 mg/kg; format: functional; outline: as §5
Mus musculus [36] = assay: Tested for number of animal surviving at least 50 days out of 10 animal treated at dose of mg/kg; format: functional; outline: as §2
Mus musculus [37] = assay: Tested for mean survival time of Mice bearing […] 755 not surviving 50 days as a percentage at dose of 5 mg/kg; format: functional; outline: as §3
Mus musculus [38] = assay: Tested for mean survival time of Mice bearing Ehrlich carcinoma not surviving 50 days as a percentage at dose of 10 mg/kg; format: functional; outline: as §4
Mus musculus [39] = assay: Tested for Mice bearing […] 755 surviving at least 50 days out of 5 animal treated at dose of 5 mg/kg; format: functional; outline: as §3
Mus musculus [40] = assay: Tested for mean survival time of Mice bearing Ehrlich carcinoma not surviving 50 days as a percentage at dose of 5 mg/kg; format: functional; outline: as §4

**Q.** Which Activity (Mus musculus [1]) does the source give for O=Cc1c(C=O)c(O)c2ccccc2c1O here?
**A.** 17%

**Q.** And the Activity (Mus musculus [2])?
**A.** 14%

**Q.** And the Activity (Mus musculus [3])?
**A.** 1%

**Q.** And the “Mean survival time, treated vs control (T/C)” value (Mus musculus [4])?
**A.** 81%

**Q.** And the Survivors (Mus musculus [5])?
**A.** 0

**Q.** And the Survivors (Mus musculus [6])?
**A.** 0

**Q.** And the Survivors (Mus musculus [7])?
**A.** 0

**Q.** And the Activity (Mus musculus [8])?
**A.** 93%

**Q.** What about the Survivors (Mus musculus [9]) of the same compound?
**A.** 0

**Q.** What about the Activity (Mus musculus [10]) of the same compound?
**A.** 0%

**Q.** What about the Activity (Mus musculus [11]) of the same compound?
**A.** 14%

**Q.** What about the Survivors (Mus musculus [12]) of the same compound?
**A.** 0

**Q.** What about the Activity (Mus musculus [13]) of the same compound?
**A.** 16%

**Q.** And the Activity (Mus musculus [14])?
**A.** 90%

**Q.** What about the Activity (Mus musculus [15]) of the same compound?
**A.** 76%

**Q.** And the Survivors (Mus musculus [16])?
**A.** 1

**Q.** And the Activity (Mus musculus [17])?
**A.** 81%

**Q.** What about the IC50 [18] of the same compound?
**A.** 66 µM

**Q.** What about the Activity (Mus musculus [19]) of the same compound?
**A.** 64%

**Q.** With Cc1c(C)c(O)c(C=O)c(C)c1O as the compound, how does the Activity (Mus musculus [1]) read?
**A.** 25%

**Q.** And the Activity (Mus musculus [3])?
**A.** 25%

**Q.** What about the Survivors (Mus musculus [20]) of the same compound?
**A.** 0

**Q.** What about the Activity (Mus musculus [21]) of the same compound?
**A.** 17%

**Q.** And the Activity (Mus musculus [14])?
**A.** 94%

**Q.** What about the Activity (Mus musculus [15]) of the same compound?
**A.** 84%

**Q.** What about the Survivors (Mus musculus [22]) of the same compound?
**A.** 0

**Q.** What about the Activity (Mus musculus [23]) of the same compound?
**A.** 89%

**Q.** And the IC50 [18]?
**A.** 27 µM

**Q.** And the Survivors (Mus musculus [24])?
**A.** 0

**Q.** For CC(=O)Oc1c(C)c(C)c(OC(C)=O)c2c1C(OC(C)=O)OC2OC(C)=O (centres undefined), which Activity (Mus musculus [1]; 10 mg/kg) is on record?
**A.** -6% and -4%

**Q.** What about the Activity (Mus musculus [2]) of the same compound?
**A.** 5%

**Q.** And the Activity (Mus musculus [25])?
**A.** 4%

**Q.** What about the Activity (Mus musculus [26]) of the same compound?
**A.** 38%

**Q.** What about the Survivors (Mus musculus [27]) of the same compound?
**A.** 2

**Q.** What about the Survivors (Mus musculus [28]) of the same compound?
**A.** 1

**Q.** What about the Survivors (Mus musculus [6]) of the same compound?
**A.** 0

**Q.** What about the Survivors (Mus musculus [29]) of the same compound?
**A.** 3

**Q.** What about the Survivors (Mus musculus [30]) of the same compound?
**A.** 4

**Q.** What about the Activity (Mus musculus [31]) of the same compound?
**A.** 16%

**Q.** And the Activity (Mus musculus [32])?
**A.** -7%

**Q.** And the Activity (Mus musculus [8])?
**A.** 109%

**Q.** What about the Survivors (Mus musculus [9]) of the same compound?
**A.** 0

**Q.** What about the Activity (Mus musculus [33]) of the same compound?
**A.** 222%

**Q.** What about the Activity (Mus musculus [34]) of the same compound?
**A.** -14%

**Q.** What about the Activity (Mus musculus [35]) of the same compound?
**A.** -15%

**Q.** And the Survivors (Mus musculus [36])?
**A.** 0

**Q.** And the Activity (Mus musculus [14])?
**A.** 149%

**Q.** What about the Activity (Mus musculus [37]) of the same compound?
**A.** 59%

**Q.** And the Activity (Mus musculus [15])?
**A.** 109%

**Q.** What about the Activity (Mus musculus [38]) of the same compound?
**A.** 195%

**Q.** And the IC50 [18]?
**A.** < 25 µM

**Q.** What about the Survivors (Mus musculus [39]) of the same compound?
**A.** 3

**Q.** And the Activity (Mus musculus [40])?
**A.** 168%

**Q.** With Cc1c(C)c(O)c(C)c(C)c1O [DUROHYDROQUINONE] as the compound, how does the IC50 [18] read?
**A.** 12 µM
